Assay results published in paper PMC5033602 (Investigative Ophthalmology & Visual Science, 2016).

B1: CGI-58: protein that stimulates PEDF-R (PNPLA2) activity (protein, UniProt Q8WTS1 2-349, looked up)
1-acylglycerol-3-phosphate …: AAEEEEVDSADTGERSGWLTGWLPTWCPTSISHLKEAEEKMLKCVPCTYKKEPVRISNGNKIWTLKFSHNISNKTPLVLLHGFGGGLGLWALNFGDLCTNRPVYAFDLLGFGRSSRPRFDSDAEEVENQFVESIEEWRCALGLDKMILLGHNLGGFLAAAYSLKYPSRVNHLILVEPWGFPERPDLADQDRPIPVWIRALGAALTPFNPLAGLRIAGPFGLSLVQRLRPDFKRKYSSMFEDDTVTEYIYHCNVQTPSGETAFKNMTIPYGWAKRPMLQRIGKMHPDIPVSVIFGARSCIDGNSGTSIQSLRPHSYVKTIAILGAGHYVYADQPEEFNQKVKEICDTVD
B2: PEDF: pigment epithelium-derived factor, stimulates PEDF-R (protein, UniProt P36955 20-418, looked up)
Pigment epithelium-derived …: QNPASPPEEGSPDPDSTGALVEEEDPFFKVPVNKLAAAVSNFGYDLYRVRSSTSPTTNVLLSPLSVATALSALSLGAEQRTESIIHRALYYDLISSPDIHGTYKELLDTVTAPQKNLKSASRIVFEKKLRIKSSFVAPLEKSYGTRPRVLTGNPRLDLQEINNWVQAQMKGKLARSTKEIPDEISILLLGVAHFKGQWVTKFDSRKTSLEDFYLDEERTVRVPMMSDPKAVLRYGLDSDLSCKIAQLPLTGSMSIIFFLPLKVTQNLTLIEESLTSEFIHDIDRELKTVQAVLTVPKLKLSYEGEVTKSLQEMKLQSLFDSPDFSKITGKPIKLTQVEHRAGFEWNEDGAGTTPSPGLQPAHLTFPLDYHLNQPFIFVLRDTDTGALLFIGKILDPRGP
B3: G0S2: G(0)/G(1) switch gene 2, inhibits PEDF-R (PNPLA2) (protein, UniProt P27469 1-103, looked up)
G0/G1 switch protein 2: METVQELIPLAKEMMAQKRKGKMVKLYVLGSVLALFGVVLGLMETVCSPFTAARRLRDQEAAVAELQAALERQALQKQALQEKGKQQDTVLGGRALSNRQHAS
B4: perilipin 5: protein that inhibits PEDF-R (PNPLA2) activity (protein, UniProt Q00G26 1-463, looked up)
Perilipin-5: MSEEEAAQIPRSSVWEQDQQNVVQRVVALPLVRATCTAVCDVYSAAKDRHPLLGSACRLAENCVCGLTTRALDHAQPLLEHLQPQLATMNSLACRGLDKLEEKLPFLQQPSETVVTSAKDVVASSVTGVVDLARRGRRWSVELKRSVSHAVDVVLEKSEELVDHFLPMTEEELAALAAEAEGPEVGSVEDQRRQQGYFVRLGSLSARIRHLAYEHSVGKLRQSKHRAQDTLAQLQETLELIDHMQCGVTPTAPACPGKVHELWGEWGQRPPESRRRSQAELETLVLSRSLTQELQGTVEALESSVRGLPAGAQEKVAEVRRSVDALQTAFADARCFRDVPAAALAEGRGRVAHAHACVDELLELVVQAVPLPWLVGPFAPILVERPEPLPDLADLVDEVIGGPDPRWAHLDWPAQQRAWEAEHRDGSGNGDGDRMGVAGDICEQEPETPSCPVKHTLMPELDF

How the values were obtained:
ARPE-19 cells = experiment: Cell death; format: cell-based, human; conditions: H2O2 (600 μM for SCR comparison), dead cell protease activity
How it was run: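 ARPE-19 cells (passages 27–40) grown in DMEM/F-12 with 10% FBS at 37°C, 5% CO₂, plated at 2 × 10⁴ cells/well (96-well) and cultured to confluency (72 h). Serum-starved 8 h in 0.5% serum, then exposed 16 h to H₂O₂ (600 μM for scrambled-control comparison) plus TNF-α (10 ng/mL) with test peptides. Dead-cell protease activity read by CytoTox-Glo; duplicate wells ± SD.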

PEDF-R (PNPLA2) = conditions: cited from earlier work

Row | Molecule | Number of dead cells under oxidative stress (ARPE-19 cells) | Effect on PEDF-R (PNPLA2) enzyme activity (PEDF-R (PNPLA2))
1 | H-KRLQFEPRNYPSLLSTALPNILFRRLGGKFQDMRELCVYL-OH [SCR] | did not decrease the number of dead cells | –
2 | B1 | – | stimulated
3 | B2 | – | stimulated
4 | B3 | – | inhibited
5 | B4 | – | inhibited
